Calls of active or inactive are those of the source. The rule behind the calls is not given here.
How the values were obtained:
Type in all cases: functional
[1] = species: Rattus norvegicus; test: Residual insulin release from rat pancreatic islets at a concentration of 50 uM
How it was run: (§1)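 Rat pancreatic islets in groups of 10 were preincubated 30 min at 37 °C in bicarbonate salt medium with 2.8 mM glucose and 0.5% dialyzed albumin, gassed with 95% O2/5% CO2. They were then incubated 90 min at 37 °C with 16.7 mM glucose plus test drug. Insulin was measured by radioimmunoassay against a rat insulin standard and reported as % residual release.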

[2] = species: Rattus norvegicus; test: Percentage of residual contractile response at 500 uM from isolated rat aorta
[3] = species: Rattus norvegicus; test: Percentage residual insulin release by the compound at 1(uM from rat pancreatic islets; settings: in the assay text read “10(uM” for “1(uM”; how it was run: as §1
[4] = species: Rattus norvegicus; test: Percentage of residual contractile response in isolated rat aorta; +++ indicates that a maximal vasorelaxant activity was observed at 500 uM
[5] = species: Rattus norvegicus; test: Effective dose concentration by the compound to give 50% relaxation of KCl induced concentration
How it was run: (§2)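 Endothelium-denuded transverse aortic rings (3-4 mm) from fed Wistar rats (250-300 g), held at 36 ± 1 °C under 95% O2/5% CO2. After 60 min equilibration they were contracted with 30 mM KCl. At the plateau (1-2 g), drug was added cumulatively until maximal relaxation or 1 mM. Isometric tension was recorded. ED50 was read graphically from each curve. Mean ± sem of 3-12 experiments.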

[6] = species: Rattus norvegicus; test: Effective dose to give 50% relaxation of the KCl induced contraction; how it was run: as §2
[7] = species: Rattus norvegicus; test: Effective dose to give 50% relaxation of KCl induced concentration; how it was run: as §2
[8] = species: Rattus norvegicus; test: Percentage residual insulin release by the compound at 10 uM from rat pancreatic islets; how it was run: as §1
[9] = species: Rattus norvegicus; test: Percentage residual insulin release by the compound at 1 uM from rat pancreatic islets; how it was run: as §1

Compound | Residual insulin secretion [1] [%] | Residual contractile activity [2] [%] | Residual contractile activity [4] | other results
CC1=NS(=O)(=O)c2cc(Cl)ccc2N1C | 83.9 |  |  | 
CC(C)NC1=NS(=O)(=O)c2cnccc2N1C | 79.4 | 84 |  | 
O=S1(=O)N=C(NC2CCCC2)Nc2ccncc21 | 31.6 | 60 |  | 
CCC(C)NC1=NS(=O)(=O)c2cnccc2N1 (stereo not given) | 9.4 | 34 |  | Residual insulin secretion [3]: 49%
O=S1(=O)N=C(C2CCCC2)Nc2ccncc21 | 99.3 |  | maximal vasorelaxant activity was observed at 500 uM | ED50 [5]: 257 µM
O=S1(=O)N=C(C(F)(F)F)Nc2ccncc21 | 90.4 | 96 |  | 
CCNC1=NS(=O)(=O)c2cnccc2N1 | 59.2 | 87 |  | 
CC(C)C(C)NC1=NS(=O)(=O)c2cnccc2N1 (stereo not given) | 8.6 |  | Active | ED50 [6]: 302 µM
CC1=NS(=O)(=O)c2cnccc2N1N1C2CCCC1CC2 | 71.9 | 53 |  | 
CC(C)(C)C1=NS(=O)(=O)c2cnccc2N1 | 81.1 |  | maximal vasorelaxant activity was observed at 500 uM | ED50 [5]: 258 µM
CC(C)CNC1=NS(=O)(=O)c2cnccc2N1 |  |  | maximal vasorelaxant activity was observed at 500 uM | ED50 [6]: 205 µM
CC1=NS(=O)(=O)c2cnccc2N1C1CCCCCCC1 | 90.6 |  | maximal vasorelaxant activity was observed at 500 uM | ED50 [7]: 248 µM
CC(C)C(C)NC1=NS(=O)(=O)c2cc(Cl)ccc2N1 (stereo not given) | 11 |  | maximal vasorelaxant activity was observed at 500 uM | ED50 [6]: 32 µM
CC1=NS(=O)(=O)c2cnccc2N1C | 109 | 94 |  | 
CC(NC1=NS(=O)(=O)c2cnccc2N1)C(C)(C)C (stereo not given) | 10.3 |  | maximal vasorelaxant activity was observed at 500 uM | Residual insulin secretion [8]: 41%; Residual insulin secretion [9]: 70%; ED50 [6]: 104 µM
CCCC1=NS(=O)(=O)c2cnccc2N1 | 85.1 | 77 |  | 
CN1CCN(C2=NS(=O)(=O)c3cnccc3N2)CC1 | 90.6 |  | maximal vasorelaxant activity was observed at 500 uM | ED50 [6]: 125 µM
CCC1=NS(=O)(=O)c2cnccc2N1 | 90.2 | 74 |  | 
CC(C)C1=NS(=O)(=O)c2cnccc2N1 | 79.7 | 71 |  | 

Compound | Residual insulin secretion [1] [%] | Residual contractile activity [2] [%] | Residual contractile activity [4] | other results
CCCCN(C)C1=NS(=O)(=O)c2cnccc2N1 | 76.1 | 47 |  | 
O=S1(=O)NC(C2CCCC2)=Nc2ccc(Cl)cc21 | 14.1 |  | maximal vasorelaxant activity was observed at 500 uM | ED50 [5]: 2.8 µM
CC1=NS(=O)(=O)c2cnccc2N1N1CCOCC1 | 93.5 | 89 |  | 
O=S1(=O)N=CNc2ccncc21 | 99.5 | 94 |  | 
O=S1(=O)N=C(NN2CCOCC2)Nc2ccncc21 | 98.8 | 93 |  | 
O=S1(=O)N=C(NC2CCCCC2)Nc2ccncc21 |  | 40 |  | 
CC(NC1=NS(=O)(=O)c2cnccc2N1C)C(C)(C)C (stereo not given) | 88.5 | 74 |  | 
NC1=NS(=O)(=O)c2cnccc2N1 |  | 77 |  | 
CC(C)C(C)NC1=NS(=O)(=O)c2cnccc2N1C (stereo not given) | 95.4 | 69 |  | 
CC(C)NC1=NS(=O)(=O)c2cnccc2N1 | 42.6 | 89 |  | 
CC(NC1=NS(=O)(=O)c2cc(Cl)ccc2N1)C(C)(C)C (stereo not given) | 9.3 |  | maximal vasorelaxant activity was observed at 500 uM | Residual insulin secretion [8]: 46.9%; Residual insulin secretion [9]: 87.7%; ED50 [6]: 10 µM
CC1=NS(=O)(=O)c2cnccc2N1C(C)C | 68.1 | 86 |  | 
CCCNC1=NS(=O)(=O)c2cnccc2N1 |  | 88 |  | 
CCC(C)NC1=NS(=O)(=O)c2cc(Cl)ccc2N1 (stereo not given) | 5.5 |  | maximal vasorelaxant activity was observed at 500 uM | Residual insulin secretion [8]: 19.9%; Residual insulin secretion [9]: 85.4%; ED50 [6]: 25 µM
CCCCNC1=NS(=O)(=O)c2cnccc2N1 |  | 74 |  | Residual insulin secretion [8]: 82%
CC1=Nc2ccc(Cl)cc2S(=O)(=O)N1 [DIAZOXIDE] |  |  | Active | Residual insulin secretion [8]: 70%; ED50 [6]: 21 µM
CCC(C)NC1=NS(=O)(=O)c2cnccc2N1C (stereo not given) | 81 | 61 |  | 
CC1=NS(=O)(=O)c2cnccc2N1 | 100.4 | 92 |  | 
CC1=NS(=O)(=O)c2cnccc2N1C1CCCCC1 | 87.9 | 52 |  | 

Source: ChEMBL document CHEMBL1129496, “3-and 4-substituted 4H-pyrido[4,3-e]-1,2,4-thiadiazine 1,1-dioxides as potassium channel openers: synthesis, pharmacological evaluation, and structure-activity relationships” (1996)
